Results published in article PMC6300982 (Chemosphere, 2015).

Tests used:
Format in all cases: biochemical
[1] = biological target: T1, UGT1A3 (Homo sapiens, UniProt P35503); experiment: glucuronidation of 4-MU by recombinant enzyme, HPLC-UV
T1 sequence (P35503 29-534): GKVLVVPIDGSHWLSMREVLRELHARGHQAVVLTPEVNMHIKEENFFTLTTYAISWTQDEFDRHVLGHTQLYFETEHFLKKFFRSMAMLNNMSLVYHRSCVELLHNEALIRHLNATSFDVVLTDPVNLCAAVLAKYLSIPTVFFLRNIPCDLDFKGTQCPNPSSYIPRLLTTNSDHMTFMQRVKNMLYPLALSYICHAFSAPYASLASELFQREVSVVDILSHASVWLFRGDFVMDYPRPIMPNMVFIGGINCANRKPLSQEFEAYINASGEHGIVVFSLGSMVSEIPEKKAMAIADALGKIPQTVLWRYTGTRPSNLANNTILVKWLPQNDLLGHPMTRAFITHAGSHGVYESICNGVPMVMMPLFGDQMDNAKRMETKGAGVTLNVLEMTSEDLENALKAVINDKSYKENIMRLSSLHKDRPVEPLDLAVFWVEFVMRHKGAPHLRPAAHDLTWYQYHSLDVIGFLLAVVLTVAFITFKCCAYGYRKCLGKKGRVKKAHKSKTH

[2] = biological target: T2, UGT1A9 (Homo sapiens, UniProt O60656); experiment: single-concentration; conditions: read-out: % inhibition at 100 μM
T2 sequence (O60656 26-530): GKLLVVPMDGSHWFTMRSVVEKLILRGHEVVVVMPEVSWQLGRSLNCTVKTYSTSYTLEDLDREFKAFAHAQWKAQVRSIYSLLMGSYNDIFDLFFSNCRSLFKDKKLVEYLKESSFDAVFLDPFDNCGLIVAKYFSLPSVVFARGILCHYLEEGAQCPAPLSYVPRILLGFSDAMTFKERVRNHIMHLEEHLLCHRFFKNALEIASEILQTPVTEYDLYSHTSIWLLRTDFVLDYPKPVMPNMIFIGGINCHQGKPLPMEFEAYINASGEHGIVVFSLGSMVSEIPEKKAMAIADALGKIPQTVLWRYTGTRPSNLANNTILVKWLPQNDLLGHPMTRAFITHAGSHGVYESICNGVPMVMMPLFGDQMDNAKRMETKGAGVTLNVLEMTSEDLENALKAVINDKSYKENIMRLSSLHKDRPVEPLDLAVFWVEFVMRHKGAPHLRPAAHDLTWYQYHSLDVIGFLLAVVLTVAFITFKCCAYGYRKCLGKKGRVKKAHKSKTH

[3] = biological target: T1, UGT1A3; experiment: dose-dependent inhibition of 4-MU glucuronidation, HPLC-UV; conditions: read-out: % inhibition at 100 μM
[4] = biological target: T3, UGT2B7 (Homo sapiens, UniProt P16662); experiment: single-concentration; conditions: read-out: % inhibition at 100 μM
T3 sequence (P16662 24-529): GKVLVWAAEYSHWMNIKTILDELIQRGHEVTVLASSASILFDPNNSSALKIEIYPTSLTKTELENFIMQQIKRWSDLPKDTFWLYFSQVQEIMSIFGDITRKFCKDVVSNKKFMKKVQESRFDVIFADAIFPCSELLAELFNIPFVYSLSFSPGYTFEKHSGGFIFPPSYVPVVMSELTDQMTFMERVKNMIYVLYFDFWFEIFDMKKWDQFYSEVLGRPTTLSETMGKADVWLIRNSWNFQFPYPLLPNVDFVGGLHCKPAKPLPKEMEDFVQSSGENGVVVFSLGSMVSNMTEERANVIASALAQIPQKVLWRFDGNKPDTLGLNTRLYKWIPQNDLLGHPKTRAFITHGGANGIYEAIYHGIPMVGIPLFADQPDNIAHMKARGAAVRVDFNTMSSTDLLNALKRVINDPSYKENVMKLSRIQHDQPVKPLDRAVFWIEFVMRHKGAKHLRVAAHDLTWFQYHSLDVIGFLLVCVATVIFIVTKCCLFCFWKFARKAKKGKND

[5] = biological target: T1, UGT1A3; experiment: inhibition kinetics of 4-MU glucuronidation by recombinant enzyme
Summary of the method: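 Insect-cell-expressed human UGT1A3 glucuronidating 4-MU across several substrate and test compound concentrations. Buffer: 5 mM UDPGA, 5 mM MgCl2, 50 mM Tris-HCl pH 7.4. 5 min preincubation, started with UDPGA, 37 °C. 4-MUG quantified by HPLC-UV at 316 nm against internal standard. Dixon and Lineweaver–Burk plots gave inhibition type; Ki from secondary plot of Lineweaver–Burk slopes versus inhibitor concentration.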

[6] = biological target: T4, UGT1A6 (Homo sapiens, UniProt P19224); experiment: single-concentration; conditions: read-out: % inhibition at 100 μM
T4 sequence (P19224 27-532): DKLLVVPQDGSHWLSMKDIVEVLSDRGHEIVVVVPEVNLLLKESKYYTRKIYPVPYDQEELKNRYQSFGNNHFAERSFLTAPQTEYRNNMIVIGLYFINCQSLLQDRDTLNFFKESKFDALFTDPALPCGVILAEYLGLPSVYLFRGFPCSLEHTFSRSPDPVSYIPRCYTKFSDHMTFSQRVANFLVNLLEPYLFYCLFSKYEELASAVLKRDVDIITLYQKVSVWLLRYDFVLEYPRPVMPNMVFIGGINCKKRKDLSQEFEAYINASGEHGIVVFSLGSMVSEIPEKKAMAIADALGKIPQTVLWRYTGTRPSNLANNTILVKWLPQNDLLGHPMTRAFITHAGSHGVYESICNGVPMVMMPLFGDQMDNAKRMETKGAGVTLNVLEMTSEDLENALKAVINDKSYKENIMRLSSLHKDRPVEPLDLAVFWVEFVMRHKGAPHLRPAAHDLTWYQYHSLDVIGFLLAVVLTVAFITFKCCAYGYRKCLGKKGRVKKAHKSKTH

For `Cc1cc(=O)oc2cc(O)ccc12` [4-MU, 4-Methylμmbelliferone], the “glucuronidation of 4-MU by recombinant enzyme, HPLC-UV” value [1] was “Determination of inhibition kinetics of DPhP towards UGT1A3-catalyzed glucuronidation of 4-MU”.

In the case of `CCCCCCCCOC(=O)c1ccccc1C(=O)OCCCCCCCC` [DNOP, di-n-octyl ortho-phthalate], the inhibition at 100 µM [2] is reported as 45.6%, the inhibition at 100 µM [3] is reported as 41.8% and the inhibition at 100 µM [4] is reported as 48.8%.

With `O=C(Oc1ccccc1)c1ccccc1C(=O)Oc1ccccc1` [DPhP, diphenyl phthalate] the inhibition at 100 µM [2] was 76.4%, the Ki [5] was 890 nM and the inhibition at 100 µM [6] was 49.1%.
